Measured values: ChEMBL document CHEMBL2407032, “Structural modification of pantothenamides counteracts degradation by pantetheinase and improves antiplasmodial activity” (ACS Med Chem Lett, 2013)

Columns and labels:
Plasmodium falciparum [1] = assay: Antiplasmodial activity against intraerythrocytic Plasmodium falciparum 3D7 infected in human erythrocytes in fresh RPMI-1640 culture medium assessed as parasite growth inhibition after 96 hrs by microscopic analysis; format: functional, organism-based; details: 3D7, 96 h
Outline: (§1)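 3D7 parasites in erythrocytes, started mostly at ring stage, grown 96 h in freshly prepared Albumax-complete RPMI (pantetheinase active) with 1 μM pantothenic acid. IC50 from concentration-response. Mean ± SEM (or range/2) of at least two independent experiments, each in triplicate.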

Plasmodium falciparum [2] = assay: Antiplasmodial activity against intraerythrocytic Plasmodium falciparum 3D7 infected in human erythrocytes in heat treated RPMI-1640 culture medium assessed as parasite growth inhibition after 96 hrs by microscopic analysis; format: functional, organism-based; details: 3D7, 96 h
Outline: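 3D7 ring-stage-initiated cultures in erythrocytes, grown 96 h in aged Albumax-complete RPMI. The medium was heat-treated for a prolonged time to reduce pantetheinase activity and held 1 μM pantothenic acid. IC50 from concentration-response. Mean ± SEM (or range/2) of at least two independent experiments, each in triplicate.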

[3] = Selectivity index, ratio of IC50 for human Jurkat cells to IC50 for intraerythrocytic Plasmodium falciparum 3D7 infected in human erythrocytes in fresh RPMI-1640 culture medium; format: toxicity, cell-based; details: read-out: Ratio IC50
Jurkat = assay: Cytotoxicity against human Jurkat cells after 96 hrs by SYBR green assay in presence of pantothenic acid; format: cell-based
Outline: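 Human leukemic T-cell line grown 96 h in medium with 1 μM pantothenic acid. IC50 from concentration-response profiles. Means ± SEM of three independent experiments performed in triplicate.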

Plasmodium falciparum [4] = assay: Antiplasmodial activity against intraerythrocytic Plasmodium falciparum 3D7 infected in human erythrocytes in fresh RPMI-1640 culture medium assessed as parasite growth inhibition after 96 hrs by microscopic analysis in presence of pantetheinase; format: functional, organism-based; details: 3D7, 96 h; outline: as §1
pantetheinase = assay: Drug metabolism of the compound assessed as compound hydrolysis at 200 uM after 10 mins by fluorescence assay in presence of recombinant human pantetheinase; format: physicochemical; details: read-out: Drug metabolism

CC(C)(CO)[C@@H](O)C(=O)NCCC(=O)NCC1CCCCC1
IC50 (Plasmodium falciparum [1]): > 200 µM | IC50 (Plasmodium falciparum [2]): > 200 µM

CC(C)(CO)[C@@H](O)C(=O)NCC(=O)NCCc1ccccc1
selectivity ratio [3]: 16 | IC50 (Plasmodium falciparum [1]): 3.4 µM | IC50 (Jurkat): 53 µM | IC50 (Plasmodium falciparum [4]): 135 µM | metabolised at 10 min, 200 µM (pantetheinase): 5%

CC(C)(CO)[C@@H](O)C(=O)NCCCC(=O)NCc1ccccc1
IC50 (Plasmodium falciparum [1]): 6.1 µM | IC50 (Plasmodium falciparum [2]): 4.7 µM | IC50 (Plasmodium falciparum [4]): > 200 µM | metabolised at 10 min, 200 µM (pantetheinase): 5%

CC(C)(CO)[C@@H](O)C(=O)NCC(=O)NCc1ccc(OC(F)(F)F)cc1
IC50 (Plasmodium falciparum [1]): 71 µM | IC50 (Plasmodium falciparum [2]): 64 µM | IC50 (Plasmodium falciparum [4]): > 200 µM | metabolised at 10 min, 200 µM (pantetheinase): 5%

CSCCCNC(=O)CCNC(=O)[C@H](O)C(C)(C)CO
IC50 (Plasmodium falciparum [1]): 143 µM | IC50 (Plasmodium falciparum [2]): 0.23 µM

CCCCCCNC(=O)CCCNC(=O)[C@H](O)C(C)(C)CO
IC50 (Plasmodium falciparum [1]): 8 µM | IC50 (Plasmodium falciparum [2]): 14 µM | IC50 (Plasmodium falciparum [4]): 199 µM | metabolised at 10 min, 200 µM (pantetheinase): 5%

COc1ccc(CNC(=O)CCCNC(=O)[C@H](O)C(C)(C)CO)cc1
IC50 (Plasmodium falciparum [1]): 9.5 µM | IC50 (Plasmodium falciparum [2]): 10 µM | IC50 (Plasmodium falciparum [4]): > 200 µM | metabolised at 10 min, 200 µM (pantetheinase): 5%

CCCCCNC(=O)CCCNC(=O)[C@H](O)C(C)(C)CO
selectivity ratio [3]: 49 | IC50 (Plasmodium falciparum [1]): 3.9 µM | IC50 (Jurkat): 192 µM | IC50 (Plasmodium falciparum [2]): 2.2 µM | IC50 (Plasmodium falciparum [4]): 195 µM | metabolised at 10 min, 200 µM (pantetheinase): 5%

CN(C)c1cccc2c(S(=O)(=O)NCCCCCNC(=O)CNC(=O)[C@H](O)C(C)(C)CO)cccc12
IC50 (Plasmodium falciparum [1]): 155 µM | IC50 (Plasmodium falciparum [4]): 157 µM | metabolised at 10 min, 200 µM (pantetheinase): 5%

CC(C)(CO)[C@@H](O)C(=O)NCC(=O)NCc1ccc(C(F)(F)F)cc1
IC50 (Plasmodium falciparum [1]): 48 µM | IC50 (Plasmodium falciparum [2]): 45 µM | IC50 (Plasmodium falciparum [4]): 57 µM | metabolised at 10 min, 200 µM (pantetheinase): 5%

CCCCNC(=O)CNC(=O)[C@H](O)C(C)(C)CO
IC50 (Plasmodium falciparum [1]): 5.3 µM | metabolised at 10 min, 200 µM (pantetheinase): 25%

COc1cccc(CNC(=O)CCNC(=O)[C@H](O)C(C)(C)CO)c1
IC50 (Plasmodium falciparum [1]): > 200 µM | IC50 (Plasmodium falciparum [2]): > 200 µM

CN(C)c1cccc2c(S(=O)(=O)NCCCCCNC(=O)CCCNC(=O)[C@H](O)C(C)(C)CO)cccc12
metabolised at 10 min, 200 µM (pantetheinase): 5%

CN(C)c1cccc2c(S(=O)(=O)NCCCCCNC(=O)CCNC(=O)[C@H](O)C(C)(C)CO)cccc12
IC50 (Plasmodium falciparum [1]): > 200 µM

CC(C)CNC(=O)CNC(=O)[C@H](O)C(C)(C)CO
IC50 (Plasmodium falciparum [1]): 18 µM | metabolised at 10 min, 200 µM (pantetheinase): 5%

CC(C)CCNC(=O)CNC(=O)[C@H](O)C(C)(C)CO
IC50 (Plasmodium falciparum [1]): 12 µM | metabolised at 10 min, 200 µM (pantetheinase): 5%

CC(C)(CO)[C@@H](O)C(=O)NCCCC(=O)NCC1CC1
IC50 (Plasmodium falciparum [1]): 12 µM | metabolised at 10 min, 200 µM (pantetheinase): 5%

CC(C)CNC(=O)CCCNC(=O)[C@H](O)C(C)(C)CO
IC50 (Plasmodium falciparum [1]): 11 µM | metabolised at 10 min, 200 µM (pantetheinase): 5%

CSCCCNC(=O)CCCNC(=O)[C@H](O)C(C)(C)CO
IC50 (Plasmodium falciparum [1]): 7.7 µM | metabolised at 10 min, 200 µM (pantetheinase): 5%

CC(C)(CO)[C@@H](O)C(=O)NCCCC(=O)NCc1cccc(C(F)(F)F)c1
metabolised at 10 min, 200 µM (pantetheinase): 5%

CCCCCCCNC(=O)CNC(=O)[C@H](O)C(C)(C)CO
IC50 (Plasmodium falciparum [1]): 46 µM | metabolised at 10 min, 200 µM (pantetheinase): 5%

COc1ccc(CNC(=O)CCNC(=O)[C@H](O)C(C)(C)CO)cc1
IC50 (Plasmodium falciparum [1]): > 200 µM | IC50 (Plasmodium falciparum [2]): > 200 µM

CC(C)(CO)[C@@H](O)C(=O)NCC(=O)NCC1CCCCC1
IC50 (Plasmodium falciparum [1]): 164 µM | IC50 (Plasmodium falciparum [2]): 140 µM | metabolised at 10 min, 200 µM (pantetheinase): 5%

CCCCCCNC(=O)CNC(=O)[C@H](O)C(C)(C)CO
selectivity ratio [3]: 27 | IC50 (Plasmodium falciparum [1]): 4.7 µM | IC50 (Jurkat): 126 µM | IC50 (Plasmodium falciparum [2]): 7.9 µM | IC50 (Plasmodium falciparum [4]): 104 µM | metabolised at 10 min, 200 µM (pantetheinase): 5%

CC(C)(CO)[C@@H](O)C(=O)NCC(=O)NCC1CC1
IC50 (Plasmodium falciparum [1]): 6.4 µM | IC50 (Plasmodium falciparum [4]): 183 µM | metabolised at 10 min, 200 µM (pantetheinase): 5%

CCSCCNC(=O)CCNC(=O)[C@H](O)C(C)(C)CO
IC50 (Plasmodium falciparum [1]): 87 µM | IC50 (Plasmodium falciparum [2]): 0.28 µM

CC(C)(CO)[C@@H](O)C(=O)NCCC(=O)NCc1ccc(C(F)(F)F)cc1
IC50 (Plasmodium falciparum [1]): 107 µM | IC50 (Plasmodium falciparum [2]): 117 µM

CC(C)(CO)[C@@H](O)C(=O)NCCC(=O)NCc1ccccc1
IC50 (Plasmodium falciparum [1]): > 200 µM | IC50 (Plasmodium falciparum [2]): > 200 µM

CCCNC(=O)CCNC(=O)[C@H](O)C(C)(C)CO
IC50 (Plasmodium falciparum [1]): 199 µM

CC(C)(CO)[C@@H](O)C(=O)NCC(=O)NCc1ccccc1
IC50 (Plasmodium falciparum [1]): 122 µM | IC50 (Plasmodium falciparum [2]): 127 µM | IC50 (Plasmodium falciparum [4]): > 200 µM | metabolised at 10 min, 200 µM (pantetheinase): 5%
